Calb FLC – C. albicans growth modulation with fluconazole. growth inhibition, % (concentration not given with the values). C. albicans CaCi-2 (fluconazole-resistant clinical isolate) + fluconazole, Alamar Blue growth, 48 h. 300,000 tested, 0.57% active;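 active = growth inhibition above about 58% in most replicates, limit read from the data, passing the limit was not always enough; inconclusive = exactly half the replicates above a set limit; inactive = most replicates below a set limit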;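 also: all wells also contain fluconazole at 8 µg/ml as a sub-toxic cotreatment; 0% = median of DMSO wells and 100% = median of geldanamycin control wells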
m5-HT2A agonist – agonists of mouse serotonin 5-HT2A receptor (HTR2A). activation, % at 7.6 µM. CHO-K1 mHTR2A beta-arrestin complementation, luminescence; percent of 30 µM serotonin response. 360,000 tested, 0.66% active. P35363. AID 624169;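 active = activation above a run cutoff, the mean activation of all tested compounds plus 3 SD, cut at about 14% in these data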;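 also: 0% = plate median of compound wells and 100% = 30 µM serotonin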
SR-BI uptake up – SR-BI HDL lipid transfer activation. CHO ldlA[mSR-BI] cells, DiI-HDL uptake fluorescence, 3 h; 100 = double the neutral-control signal. activation, % at 12.5 µM. 320,000 tested, 0.096% active. AID 504775;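 active = mean replicate activation of at least 60% and every replicate at or above 60%; inconclusive = mean or all-replicate condition met, but not both; inactive = mean below 60% and not all replicates reaching 60%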;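 also: 0% = median plate neutral-control signal and 100% = twice that signal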
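System: LDL receptor-deficient CHO ldlA cells overexpressing murine SR-BI | Timing: 3 h uptake period with compound, 37 °C | Medium: HEPES-buffered (25 mM, pH 7.4) F12 plus 0.5% BSA | Dosing: Single-point compound dose | Signal: Bottom-read fluorescence, 550/595 nm | Read-out: Retained DiI signal reflecting DiI-HDL uptake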
beta cell repl – induces beta-cell replication in MIN6 cells. 330,000 tested, 0.29% active. AID 2380. proliferation, % at 10 µM. MIN6 cells proliferation, ATPlite luminescence, 48 h; cells starved in 0.2% serum; 100% = growth in 10% serum;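 active = compounds whose signal lies at least 3.5 SD above the mean of all wells on their plate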;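 also: 0% = DMSO-treated cells in low-serum medium and 100% = 10% serum control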
Insulin prom up – MIN6 insulin promoter up-regulation; MIN6 insulin promoter-GFP reporter, high-content imaging; stronger effect = higher value; z-score at 5 µM; 190,000 tested, 0.3% active;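 active = z-score above 3 at 5 µM with at least 500 cells counted in the well; inconclusive = wells under 500 cells, flagged as cytotoxic or low count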
SR-BI DiI inh – mouse SR-BI HDL lipid transfer inhibition. Q61009. ldlA[mSR-BI] CHO cells, DiI-HDL uptake fluorescence, 3 h. inhibition, % at 12.5 µM. 320,000 tested, 0.96% active. AID 488896;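 active = mean replicate inhibition of at least 70% and a set share of replicates each scoring 70 or more; inconclusive = meets just one of the two criteria; inactive = fails both criteria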;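 also: 0% = median of neutral control wells and 100% = median of positive control wells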
Target sequence (Q61009 whole entry, looked up): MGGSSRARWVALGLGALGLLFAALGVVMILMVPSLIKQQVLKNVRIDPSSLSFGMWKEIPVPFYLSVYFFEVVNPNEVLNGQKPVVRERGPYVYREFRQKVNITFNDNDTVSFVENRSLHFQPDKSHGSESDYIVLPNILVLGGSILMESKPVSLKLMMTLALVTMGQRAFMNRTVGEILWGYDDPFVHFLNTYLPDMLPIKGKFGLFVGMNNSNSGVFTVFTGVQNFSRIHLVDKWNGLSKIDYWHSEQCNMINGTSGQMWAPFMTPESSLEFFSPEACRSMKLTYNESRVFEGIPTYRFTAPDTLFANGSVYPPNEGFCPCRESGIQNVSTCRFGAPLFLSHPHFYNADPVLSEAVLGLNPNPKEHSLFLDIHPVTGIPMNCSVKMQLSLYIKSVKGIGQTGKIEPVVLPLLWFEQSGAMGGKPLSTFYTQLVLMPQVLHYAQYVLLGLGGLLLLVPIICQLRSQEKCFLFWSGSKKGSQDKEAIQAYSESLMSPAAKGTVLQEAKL
Active calls of the source: *; ? = inconclusive; · = not tested or not shown. Most compounds without a hit are left out; they make up all but 2.4% or so of the library.

SMILES	Calb FLC	m5-HT2A agonist	SR-BI uptake up	beta cell repl	Insulin prom up	SR-BI DiI inh
COc1cc(NC2CCCCC2O)c2nc(-c3ccc(Cl)cc3)ccc2c1 (configuration not stated)	-4.3	-1.3	-80.1	-6.0	1.7	80.1*
CN(C(=O)Nc1ccccc1)C1CCCc2ccccc21 (configuration not stated)	-1.7	1.0	-23.1	8.3	·	23.1
COc1cc(-c2nnc(NC(=O)c3ccc(S(=O)(=O)N4CCOCC4)cc3)o2)cc(OC)c1OC	90.4*	·	·	-3.7	1.76	·
COc1ccc(OCC(=O)N2CCCC(CO)(CCOc3ccccc3)C2)cc1 (configuration not stated)	1.8	-5.9	-2.6	1.4	·	2.6
CCOC1=C2[C@@H](CN(S(=O)(=O)c3ccccc3)[C@H]2c2ccccc2)[C@H]2C(=O)N(c3ccccc3)C(=O)[C@H]2C1	·	-4.1	·	·	·	·
CCC(=O)NC(c1ccc(C)cc1)c1cc(Cl)c2cccnc2c1O (configuration not stated)	·	-0.6	0.6	-5.5	·	-0.6
O=C(c1ccco1)N1CCCC(c2nc3c(nnn3Cc3ccccc3)c(=O)[nH]2)C1 (configuration not stated)	8.5	-3.3	29.0	-1.5	·	-29.0
O=c1cnn([C@@H]2O[C@H](CO)[C@@H](O)[C@H]2O)c(=O)[nH]1	-0.6	21.8*	25.4	-3.5	·	-2.3
CC(=O)c1cccc(NC(=O)/C=C/c2ccc(S(=O)(=O)N3CCOCC3)cc2)c1	·	-1.3	-72.1	-2.9	·	72.1*
c1coc(CNc2nc3ccccc3s2)c1	-5.6	-0.3	·	-3.7	·	·
COCCOC(=O)c1c(C)n(C)c2ccc(OC(=O)c3c(OC)cccc3OC)cc12	-5.3	2.0	396.6*	6.1	·	-396.6
Cc1ccc(Cn2c(=N)c(S(=O)(=O)c3ccc(Br)cc3)cc3c(=O)n4ccccc4nc32)cc1	·	2.6	11.1	1.0	·	-11.1
CCN1C(=O)C(CC(=O)Nc2ccccc2)S/C1=N\c1ccccn1 (configuration not stated)	-14.0	-1.0	-78.0	-0.6	-0.2	78.0*
O=C(NCC1CCCO1)C(c1ccc(F)cc1)N(Cc1ccc(F)cc1)C(=O)Cn1nnc(-c2cccs2)n1 (configuration not stated)	103.7*	-0.3	-19.6	-1.4	0.38	19.6
CCn1c(=O)c2[nH]c(SC)nc2n(CC)c1=O	·	0.0	·	·	·	·
O=C(/C=C/Nc1ccc(Cc2ccc(N/C=C/C(=O)C(F)(F)F)cc2)cc1)C(F)(F)F	-33.6	-5.8	9.1	-1.7	-0.05	-9.1
C=CC[C@H](CC(=O)N(CCO)Cc1ccccc1)C(=O)N[C@H](COC(=O)[C@@H](CC=C)CC(=O)OC(C)(C)C)c1ccccc1	·	-5.0	-36.6	-0.2	·	36.6
COc1ccc(-c2nnc(NC(=O)c3ccc(S(=O)(=O)N4CCCc5ccccc54)cc3)o2)cc1	101.3*	2.4	0.0	-2.9	-0.26	0.0
CCC(C)C(=O)Nc1nc(C)c(-c2csc(Nc3ccc(Cl)cc3)n2)s1 (configuration not stated)	-2.0	1.0	-77.7	-6.9	-3.77	77.7*
Cc1ccc(N2CCN(C(=O)c3cc(-c4ccc(F)cc4)[nH]c3C)CC2C)cc1 (configuration not stated)	6.4	2.9	-6.9	-4.6	·	6.9
CCNc1sc(C(=O)c2cccs2)c(N)c1-c1nc2ccccc2s1	0.5	-3.2	-97.5	-6.0	-0.92	97.5*
COc1ccc(CCNC(=O)c2c(O)c3ccccc3n(C)c2=O)cc1	96.4*	-2.5	-2.5	0.2	·	2.5
Nc1ccc(C(=O)N/N=C\c2ccc(OC(=O)c3ccccc3Cl)cc2)cc1	78.5*	-0.3	-52.0	-2.7	·	52.0
Oc1c(C(Nc2cccc(C(F)(F)F)c2)c2ccncc2)ccc2cccnc12 (configuration not stated)	92.7*	-10.8	-14.9	-6.7	-0.93	14.9
CC(C)N1CCCC(C)(C(=O)Nc2cccc(Oc3ccccc3)c2)C1 (configuration not stated)	·	0.7	·	·	·	·
SMILES	Calb FLC	m5-HT2A agonist	SR-BI uptake up	beta cell repl	Insulin prom up	SR-BI DiI inh
CC1Oc2cc3oc4c(O)c(O)ccc4c(=O)c3c(O)c2C1(C)C (configuration not stated)	96.6*	7.4	-69.1	-5.5	·	69.1
COCC(=O)Nc1ccc([N+](=O)[O-])cc1OC	-2.1	-2.3	-7.3	0.0	0.1	7.3
CSCC(=O)Nc1nc(-c2ccc3c(c2)OCCO3)cs1	-5.5	0.1	-20.3	-2.9	-0.31	20.3
Cc1ccc(S(=O)(=O)N2C3CC(c4ccccc4)N(S(=O)(=O)c4ccccc4Cl)CC3C(=O)C[C@H]2c2ccccc2)cc1 (some centres not stated)	·	-3.1	·	·	·	·
Cc1ccc(-n2c(=O)c3sccc3n(CC(=O)NCc3ccco3)c2=O)cc1	0.6	-2.5	-11.2	-0.5	1.16	11.2
COc1ccc(C(=O)Nc2ccc(NC(=O)c3ccccc3OC)nc2)cc1	-2.7	4.4	-79.5	-1.8	·	79.5*
COc1ccc(COc2cc(-c3cccc(OC)c3)nc3ccc(NC(=O)c4ccc(Cl)cc4)cc23)cc1	22.2	5.7	-73.4	-2.4	-1.24	73.4*
COc1ccc(C(=O)C[n+]2cc(-c3ccc(OC)cc3)n3c2CCCC3)cc1	-27.1	-1.9	-4.4	-5.6	?	4.4
COc1ccc(/C=c2\s/c(=C/C(=O)c3ccc(C)cc3)[nH]c2=O)cc1OC	30.1	3.7	-74.3	0.0	2.82	74.3*
O=C1c2cccc3cccc(c23)C(=O)N1CCN1CCN(C(=S)Nc2ccc(Cl)cc2)CC1	12.2	-0.6	-68.5	0.0	-0.45	68.5
C=CCN1C(=O)C(CC(=O)Nc2ccccc2F)S/C1=N\c1nccs1 (configuration not stated)	1.3	4.4	-84.5	-0.1	-0.42	84.5*
CC1=NN(C(=O)c2ccc(C)cc2)C(O)(C(F)(F)OC(F)(F)F)C1 (configuration not stated)	-19.2	-7.2	-89.0	3.0	·	89.0*
O=c1c2ccccc2[nH]c(=S)n1CCCN1CCN(c2ccccc2F)CC1	2.6	-4.5	5.2	-3.6	·	-5.2
COC(=O)[C@@H](NC(=O)Nc1ccccc1F)C(C)C	-21.3	-1.2	16.0	-3.9	-0.04	-16.0
COc1cc(C(C)=O)ccc1OCC(O)CN1CCN(c2ccccc2)CC1 (configuration not stated)	2.8	11.6	14.0	0.6	·	-13.9
COc1cc2c(cc1NC(=O)c1cccc(Br)c1)CCCC2	-2.7	-4.5	-73.1	-3.6	-0.91	73.1*
CCN(CC)CCn1c(NC(=O)c2ccc(C(F)(F)F)cc2)nc2ccccc21	-25.3	-5.2	-4.4	0.4	-1.27	4.4
O=C(N/N=C/c1ccc([N+](=O)[O-])o1)c1cn(-c2ccccc2)nc1-c1ccc(Cl)cc1	-3.8	8.3	-111.9	-3.6	-0.61	111.9*
CC1=NN(C(N)=S)C(=O)C1N=Nc1cccc2ccccc12 (configuration not stated)	108.0*	·	·	·	-1.38	·
CCOC(=O)C1CCN(C(=O)Nc2ccc(Cl)cc2Cl)CC1	-14.9	1.5	-79.5	-3.4	-0.03	79.5*
CCOc1ccc(C(=O)NC2CC(=O)N(c3ccc4c(c3)OCCO4)C2)cc1 (configuration not stated)	7.9	0.6	-2.5	-3.6	·	2.5
COCC(=O)Nc1cccc(C(F)(F)F)c1	-1.1	-0.9	-3.7	-3.2	1.17	3.7

Assay outcomes deposited in PubChem by several laboratories.
